Laboratory results from ChEMBL document CHEMBL4406822, “Neuroactive Steroid N-Methyl-d-aspartate Receptor Positive Allosteric Modulators: Synthesis, SAR, and Pharmacological Activity” (J Med Chem, 2019).
Calls of active or inactive are those of the source. The calls are words filed in the database; no cut-off is given here.

Assays:
[1] = Oral bioavailability in rat; format: ADME, organism-based; details: in vivo
Rattus norvegicus [2] = test: Improvement in social recognition in 20 to 21 months old Wistar Han rat model of aged-induced memory deficit assessed as reduction in time spent with familiar juvenile at 3 mg/kg, ip administered 4 hrs prior to training trial and measured after 30 mins; format: functional, organism-based
[3] = Stability in rat liver microsomes; format: ADME, Microsome; details: read-out: Stability
[4] = target: T1, Glutamate NMDA receptor; GRIN1/GRIN2A (Homo sapiens, UniProt Q05586+Q12879); test: Positive allosteric modulation of recombinant human GluN1/GluN2A receptor stably expressed in HEK293 cells assessed as increase in glycine/L-glutamate-induced channel current at -70 mV holding potential by IonWork […] method relative to control; format: cell-based
Outline: (§1)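 Stable HEK293 lines expressing GluN1/GluN2A or GluN1/GluN2B, measured by automated whole-cell patch clamp (Ionworks Barracuda). Cells were held at -70 mV and stepped to -45 mV during agonist application (EC20 L-glutamate plus 50 µM glycine). The test article was first pre-applied alone for 5 min, then co-applied with agonist to record potentiation. Concentration-response percent potentiation gave EC50 and Emax.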

[5] = Drug uptake in 20 to 21 months old Wistar Han rat model of aged-induced memory deficit brain at 10 mg/kg, ip measured after 4 hrs; format: ADME, organism-based; details: read-out: Drug uptake
Rattus norvegicus [6] = test: Improvement in social recognition in 20 to 21 months old Wistar Han rat model of aged-induced memory deficit assessed as reduction in time spent with familiar juvenile at 1 mg/kg, ip administered 4 hrs prior to training trial and measured after 30 mins; format: functional, organism-based
[7] = Volume of distribution at steady state in rat; format: ADME; details: in vivo, read-out: Vdss
[8] = Clearance in iv dosed rat; format: ADME, organism-based; details: in vivo
[9] = Drug uptake in 20 to 21 months old Wistar Han rat model of aged-induced memory deficit brain at 3 mg/kg, ip measured after 4 hrs; format: ADME, organism-based; details: read-out: Drug uptake
[10] = Drug uptake in 20 to 21 months old Wistar Han rat model of aged-induced memory deficit brain at 1 mg/kg, ip measured after 4 hrs; format: ADME, organism-based; details: read-out: Drug uptake
[11] = Ratio of drug level in Sprague-Dawley rat brain to plasma at 2.5 mg/kg, iv measured after 1 hr; format: ADME, organism-based; details: brain and plasma, read-out: BPR
[12] = target: T1, Glutamate NMDA receptor; GRIN1/GRIN2A; test: Positive allosteric modulation of recombinant human GluN1/GluN2A receptor stably expressed in HEK293 cells assessed as increase in glycine/L-glutamate-induced channel current at -70 mV holding potential by IonWork […] method; format: cell-based; outline: as §1
Hippocampus = test: Induction of synaptic plasticity in postnatal 120 to 150 day rat brain hippocampal slice assessed as stimulation of theta burst stimulaiton-induced field potential potentiation at 1 uM treated 20 mins prior to theta burst stimulation and measured after 60 mins by electrophysiological method; format: functional, tissue-based
Rattus norvegicus [13] = test: Improvement in social recognition in 20 to 21 months old Wistar Han rat model of aged-induced memory deficit assessed as reduction in time spent with familiar juvenile at 10 mg/kg, ip administered 4 hrs prior to training trial and measured after 30 mins; format: functional, organism-based
[14] = Stability in human liver microsomes; format: ADME, Microsome; details: read-out: Stability
[15] = target: T2, Glutamate NMDA receptor; GRIN1/GRIN2B (Homo sapiens, UniProt Q05586+Q13224); test: Positive allosteric modulation of recombinant human GluN1/GluN2B receptor stably expressed in HEK293 cells assessed as increase in glycine/L-glutamate-induced channel current at -70 mV holding potential by IonWork […] method; format: cell-based; outline: as §1
[16] = target: T2, Glutamate NMDA receptor; GRIN1/GRIN2B; test: Positive allosteric modulation of recombinant human GluN1/GluN2B receptor stably expressed in HEK293 cells assessed as increase in glycine/L-glutamate-induced channel current at -70 mV holding potential by IonWork whole cell patch clamp method relative to control
[17] = Positive allosteric modulation of recombinant dog GluN1/GluN2A receptor expressed in Xenopus laevis oocytes assessed as increase in glycine/L-glutamate-induced channel current at -80 mV holding potential by two-electrode voltage clamp method; format: cell-based; details: Canis lupus familiaris
[18] = Half life in rat; format: ADME; details: in vivo
[19] = target: Glutamate NMDA receptor; Grin1/Grin2a (Rattus norvegicus, UniProt P35439+Q00959); test: Positive allosteric modulation of recombinant rat GluN1/GluN2A receptor expressed in Xenopus laevis oocytes assessed as increase in glycine/L-glutamate-induced channel current at -80 mV holding potential by two-electrode voltage clamp method; format: cell-based
[20] = target: T1, Glutamate NMDA receptor; GRIN1/GRIN2A; test: Positive allosteric modulation of recombinant human GluN1/GluN2A receptor expressed in Xenopus laevis oocytes assessed as increase in glycine/L-glutamate-induced channel current at -80 mV holding potential by two-electrode voltage clamp method; format: cell-based
Canis lupus familiaris = organism: Canis lupus familiaris; test: Positive allosteric modulation of recombinant dog GluN1/GluN2A receptor expressed in Xenopus laevis oocytes assessed as increase in glycine/L-glutamate-induced channel current at -80 mV holding potential by two-electrode voltage clamp method relative to control; format: cell-based
[21] = target: Glutamate NMDA receptor; Grin1/Grin2a (Rattus norvegicus) (UniProt P35439+Q00959); test: Positive allosteric modulation of recombinant rat GluN1/GluN2A receptor expressed in Xenopus laevis oocytes assessed as increase in glycine/L-glutamate-induced channel current at -80 mV holding potential by two-electrode voltage clamp method relative to control; format: cell-based
[22] = target: T1, Glutamate NMDA receptor; GRIN1/GRIN2A; test: Positive allosteric modulation of recombinant human GluN1/GluN2A receptor expressed in Xenopus laevis oocytes assessed as increase in glycine/L-glutamate-induced channel current at -80 mV holding potential by two-electrode voltage clamp method relative to control; format: cell-based

Compound	bioavailability [1] [%]	microsomal CLint [3] [µL/min/mg]	Emax [4] [%]	Vd [7] [L/kg]	clearance [8] [mL/min/kg]	EC50 [12] [nM]	microsomal CLint [14] [µL/min/mg]	EC50 [15] [nM]	Emax [16] [%]	other results
C[C@H](CCC(C)(C)O)[C@H]1CC[C@H]2[C@@H]3CC=C4C[C@@](C)(O)CC[C@]4(C)[C@H]3CC[C@]12C	28	35	220	0.65	18.3	480	13	38	92	Activity (Rattus norvegicus [2]): inactive; concentration at 4 h [5]: 3700 nM; Activity (Rattus norvegicus [6]): Active; concentration at 4 h [9]: 900 nM; concentration at 4 h [10]: 400 nM; Kp at 1 h [11]: 0.6; Activity (Hippocampus): Active; Activity (Rattus norvegicus [13]): Active
CC(C)[C@@H](O)CC[C@@H](C)[C@H]1CC[C@H]2[C@@H]3CC=C4C[C@@H](O)CC[C@]4(C)[C@H]3CC[C@]12C	9	52	210	2.5	98.3	150	10	530	150	EC50 [17]: 650 nM; half-life [18]: 32.4 min; EC50 [19]: 650 nM; EC50 [20]: 300 nM; Emax (Canis lupus familiaris): 130%; Emax [21]: 180%; Emax [22]: 73%
